The list is not random: actives were taken first. Their share in the collection is about 2.1%.
C2C12 statin: suppressors of statin myotoxicity in C2C12 myotubes, primary screen, cell-based, single point, plate reader; rescue of ATP level, % at 7.49 µM; 0.78% of 330,000 active; C2C12 myotubes + simvastatin, ATP luminescence, 48 h; scaled: DMSO 0, geranylgeraniol control 100;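 active means mean ATP rescue above about 67%, or every replicate alone reaching that limit, limit read from the data, passing the limit was not always enough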;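 further: myotubes were challenged with 10 µM simvastatin during compound exposure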
XiGFP reactiv: activators of inactive X chromosome reactivation, primary screen, imaging, XiGFP fibroblasts, GFP high-content imaging, set 2; XiGFP mouse fibroblasts, % GFP-positive cells imaging, 3 d; cells co-treated with 5-aza-dC sensitizer; scaled so ellipticine positive control = 100%; activation, % at 7.58 µM; 0.055% of 360,000 active;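 active means mean normalized replicate activation at least 10% and every replicate at or above 10%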;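 further: 0% = median of on-plate neutral control wells and 100% = ellipticine 6 µM median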
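System: 68-5-11 XiGFP fibroblast line | Buffer or medium: DMEM containing 5-aza-dC | Compound: Single point | Times: Compounds 3 days, fix/stain 15 min at room temperature | Benchmarks: Positive control ellipticine, 6 µM final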
DENV2 CPE: inhibitors of DENV2 cytopathic effect, primary screen, cell-based, plate reader, single concentration; DENV2-infected cells, cytopathic effect rescue; CPE inhibition, % at 9.99 µM; 1.7% of 350,000 active; in the data active means CPE inhibition above about 20%, passing the limit was not always enough; tested in BHK-21 cells;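 further: 0% = median of neutral control wells and 100% = median of positive control wells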
Cneo AK release: Cryptococcus neoformans cell lysis inducers, primary screen, AK release luminescence, single concentration; C. neoformans lysis, adenylate kinase release luminescence, 4 h; normalised: neutral wells 0, clomiphene wells 100; lysis activity, % at 15 µM; 0.2% of 360,000 active; AID 651654, 2012;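 active means mean lysis activity across replicates of at least 80%, whatever share of replicates individually reach that level; inactive means mean lysis activity below 80%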
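read-out = cell lysis signal | test system = log-phase Cryptococcus neoformans yeast cells | input = cells at 5 × 10^6 per mL | medium = fresh YPD growth medium | signal = luminescent adenylate kinase detection reagent | timing = 4 h at 37 °C static, read 1 h later | dosing = single dose | controls = Clomiphene as positive lysis control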
An asterisk follows results filed as active; ? = inconclusive; nt = no result shown.

SMILES | C2C12 statin | XiGFP reactiv | DENV2 CPE | Cneo AK release
COc1ccc(NC(=O)Nc2ccc3c(c2)C(=O)N([C@@H](C)CO)C[C@@H](C)[C@@H](CN(C)Cc2ccc(-c4ccccc4)cc2)O3)cc1 | -88 | 0 | 8 | -5
CC(=O)N1[C@@H]2Cn3c(ccc(-c4ccccc4)c3=O)[C@H]1[C@@H](C(=O)Nc1ccccc1)[C@@H]2CO | -10 | 1 | 5 | 74
COc1ccccc1CN1CC(C(=O)NCc2nc3ccccc3n2C)CCC1=O (stereo not given) | -4 | 0 | 6 | 1
Cc1noc(C)c1S(=O)(=O)Nc1ccc2c(c1)CC(=O)N([C@H](C)CO)C[C@@H](C)[C@@H](CN(C)C(=O)NC(C)C)O2 | -12 | 0 | 46* | -3
CCc1cc(Cn2nc(-c3ccccc3)cc2C(=O)NCc2cccc(Br)c2)on1 | -24 | 0 | 90* | 4
O=C(C[C@@H]1CC[C@@H](NC(=O)C2CCC2)[C@@H](CO)O1)NC1CCC1 | -4 | 0 | -7 | -13
[N-]=[N+]=CC(=O)c1ccnc(C(=O)C=[N+]=[N-])c1 | 94* | nt | nt | -1
C[C@@H]1CN([C@@H](C)CO)C(=O)c2cc(NC(=O)C3CCCCC3)ccc2O[C@@H]1CN(C)C(=O)Nc1ccc(F)cc1 | -1 | 0 | 7 | 0
O=C1CC(c2ccncc2)c2cc3c(cc2N1)OCCO3 (stereo not given) | 126* | nt | nt | -2
CCOC(=O)C1CCN(C(=O)c2ccc(NS(=O)(=O)c3ccc(F)cc3C)cc2)CC1 | 5 | 25* | 3 | 0
CCC(=O)OCCNc1cc(Sc2nc3ccccc3[nH]2)c2nonc2c1[N+](=O)[O-] | nt | 16* | nt | nt
C[C@@H]1CCCCO[C@H](CN(C)C(=O)Cc2ccccc2)[C@H](C)CN([C@@H](C)CO)C(=O)c2cc(NC(=O)C3CCCCC3)ccc2O1 | nt | 0 | 3 | 4
O=S(=O)(N/N=C\c1ccc(-c2ccccc2Cl)o1)c1ccccc1 | 118* | nt | nt | -1
O=C(NCC(=O)N(Cc1ccccc1)C(C(=O)NC1CCCCC1)c1ccco1)c1ccco1 (stereo not given) | 110* | nt | nt | -2
COc1ccc(S(=O)(=O)Nc2ccc3c(c2)CC(=O)N([C@H](C)CO)C[C@@H](C)[C@H](CN(C)C(=O)NC(C)C)O3)cc1 | -9 | -1 | -10 | 46
O=C(CCc1nnc(Cc2c[nH]c3ccccc23)o1)NCCC1CCCCO1 (stereo not given) | 5 | 0 | 54* | 2
C[C@H](CO)N1C[C@H](C)[C@@H](CN(C)Cc2ccncc2)Oc2ccc(NC(=O)Cc3cn(C)c4ccccc34)cc2C1=O | 2 | 0 | -2 | -5
CCC1(C)Cc2c(sc3[nH]c(=O)[nH]c(=O)c23)CS1 (stereo not given) | 100* | nt | nt | 14
C[C@H](CO)N1C[C@H](C)[C@@H](CN(C)S(=O)(=O)c2ccc(Cl)cc2)Oc2ccc(N(C)C)cc2C1=O | nt | 0 | 2 | nt
C[C@H](CO)N1C[C@H](C)[C@@H](CN(C)Cc2ccc(C(F)(F)F)cc2)Oc2ccc(NS(=O)(=O)c3ccc(F)cc3)cc2CC1=O | 83* | -1 | 8 | 5
CCCCCCc1ccc(N2C[C@H](CCCCC)[C@@H](CC(=O)NCc3ccc(OC)cc3)C2=O)cc1 | 40 | 0 | 95* | -1
Cc1noc(C)c1NC(=O)N(C)C[C@@H]1OCCCC[C@H](C)Oc2ccc(NC(=O)NC(C)C)cc2C(=O)N([C@H](C)CO)C[C@@H]1C | nt | 0 | 0 | 12
C[C@@H]1CCCCO[C@@H](CN(C)C(=O)C2CCCCC2)[C@H](C)CN([C@H](C)CO)C(=O)c2cc(NC(=O)NC3CCCCC3)ccc2O1 | -92 | 0 | -8 | -2
Cc1cc(C)c(NC(=S)N(Cc2cccnc2)Cc2ccco2)c(C)c1 | -1 | 0 | 49* | -1
COC(=O)C[C@@H]1C[C@H]2c3cc(NC(=O)NC4CCCC4)ccc3O[C@H]2[C@@H](CO)O1 | -7 | 0 | -6 | -4
SMILES | C2C12 statin | XiGFP reactiv | DENV2 CPE | Cneo AK release
C[C@@H]1CN([C@H](C)CO)C(=O)c2cc(NS(C)(=O)=O)ccc2O[C@@H](C)CCCCO[C@@H]1CN(C)Cc1ccc2c(c1)OCO2 | -22 | 0 | -2 | 1
C[C@@H]1CN([C@H](C)CO)C(=O)c2cccc(NC(=O)Nc3ccc(C(F)(F)F)cc3)c2O[C@@H]1CN(C)C(=O)Nc1ccccc1 | -29 | 0 | 43* | -10
C[C@@H]1CN([C@H](C)CO)C(=O)Cc2cc(NC(=O)CCN3CCOCC3)ccc2O[C@H]1CN(C)C(=O)Nc1ccccc1 | 4 | 0 | -13 | -1
CC(=O)N(C)C[C@H]1Oc2c(cccc2N(C)C)C(=O)N(C)C[C@@H]1C | nt | 0 | nt | nt
COCCCN1C(=O)C(CC(=O)NC(c2ccccc2)c2ccccc2)CC(C(=O)N(C)C)=C1C (stereo not given) | 8 | 0 | ? | 1
CCCC#Cc1ccc([C@@H]2[C@@H](CO)N3CCCCN(Cc4cncnc4)C[C@@H]23)cc1 | nt | 0 | 26* | 0
CCOC(=O)c1ccc(S(=O)(=O)N2CCC(N3CCCCC3)CC2)cc1 | 1 | 0 | 32* | 5
C[C@@H]1CN([C@H](C)CO)C(=O)c2cc(NS(=O)(=O)c3cn(C)cn3)ccc2O[C@@H](C)CCCCO[C@@H]1CN(C)C | nt | 0 | 0 | -1
O[C@H]1C[C@H](c2ccc(Cl)cc2)N(Cc2cccs2)C[C@@H]1n1cc(-c2ccc(F)cc2)nn1 | 5 | 0 | 5 | 0
C[C@H]1CCCCO[C@H](CN(C)S(=O)(=O)c2ccc(Cl)cc2)[C@@H](C)CN([C@@H](C)CO)C(=O)c2cc(NS(=O)(=O)c3cccs3)ccc2O1 | nt | 1 | ? | 89*
Cc1cc(C(=O)Nc2cccc3c2O[C@@H](CN(C)S(=O)(=O)c2ccc(Cl)cc2)[C@@H](C)CN([C@@H](C)CO)C3=O)n(C)n1 | -23 | 0 | -6 | 1
CO[C@@H]1CN(C)C(=O)c2ccc(NC(=O)C3CC3)cc2OC[C@@H](C)N(C(=O)Nc2ccc(C(F)(F)F)cc2)C[C@H]1C | 15 | 0 | 1 | 6
CNC[C@@H]1Oc2c(NS(=O)(=O)c3ccc(F)cc3)cccc2C(=O)N([C@H](C)CO)C[C@H]1C | 50 | 0 | 21* | 8
C[C@H](CO)N1C[C@H](C)[C@@H](CN(C)Cc2ccc(C(=O)O)cc2)Oc2ccc(NC(=O)C3CCCCC3)cc2CC1=O | 2 | 0 | -3 | 0
COc1ccccc1CNC(=O)C[C@@H]1C=C[C@@H](NC(=O)CN(C)C)[C@@H](CO)O1 | 1 | 0 | -4 | 2
Cn1ccnc1SCC(=O)Nc1ccccc1 | 137* | nt | nt | -1
CCc1nc2ccc(C(=O)N(CC)CCN(C)C)cn2c1N(C)C(=O)c1cccc(OC)c1 | -20 | 0 | 26* | -1
CCCNC(=O)c1cc2c(c(-c3cccc(-c4ccccc4F)c3)n1)[C@H](CCO)N(C(=O)CC1CC1)C2 | nt | 0 | 82* | nt
C[C@H](CO)N1C[C@H](C)[C@H](CN(C)C)Oc2cc(C#CC3CCCCC3)ccc2S1(=O)=O | 17 | 0 | 1 | 2
O=C1C=C(NCc2ccc(Cl)c(Cl)c2)C2(CCCCC2)O1 | 142* | nt | nt | -3
C[C@@H]1CN([C@H](C)CO)C(=O)Cc2cc(NC(=O)C3CC3)ccc2O[C@@H]1CN(C)Cc1ccc(Oc2ccccc2)cc1 | -43 | 0 | -1 | -1

Bioassay records from PubChem.
